From article PMC6081960 (Bioorganic & medicinal chemistry letters, 2018)

Assays:
NALM16 cells = assay: St. Jude cancer cell line panel, NALM16; type: cell-based, human; conditions: ALL cell line; confidence intervals in parentheses; NA: not active
In short: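 Human ALL line NALM16, derived from the peripheral blood of a child at relapse in 1977. Carries a near-haploid karyotype. Tested in a St. Jude screening panel alongside three other ALL lines, one lymphoma line and mouse choroid plexus carcinoma CPC300 cells.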

REH cells = assay: St. Jude cancer cell line panel, REH; type: cell-based, human; conditions: precursor B-cell ALL; confidence intervals in parentheses; NA: not active
In short: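 REH: patient-derived precursor B-cell ALL line that expresses only wild-type MLL and wild-type AF4. Screened in a St. Jude panel with other ALL lines, a lymphoma line and mouse CPC300 cells.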

RAJI cells = assay: St. Jude cancer cell line panel, RAJI; type: cell-based; conditions: Burkitt's lymphoma; confidence intervals in parentheses; NA: not active
In short: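 RAJI Burkitt's lymphoma cells, FAB L3 subtype, served as the panel's single lymphoma line. Screened together with four ALL lines and mouse CPC300 choroid plexus carcinoma cells at St. Jude.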

CSc1ccc(/C=C2/C(C)=C(CC(=O)NCCN(C)C)c3cc(F)ccc32)cc1 [SSA, sulindac sulfide amide]
no activity: EC50 NALM16 (NALM16 cells) | EC50 REH (REH cells) | EC50 RAJI (RAJI cells)
